Data published in ChEMBL document CHEMBL1795252, “New class azaphilone produced by a marine fish-derived Chaetomium globosum. The stereochemistry and biological activities” (Bioorg Med Chem, 2011).

Legend:
Type in all cases: functional, cell-based
[1] = system: KB; experiment: Cytotoxicity against human KB cells after 72 hrs by MTT assay
Method in brief: (§1)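 Cells grown in Eagle's MEM with 10% fetal calf serum at 37 °C, 5% CO2. Test material dissolved in DMSO (10 mM stock), diluted in medium to 200, 20 and 2 µM working solutions, combined with cell suspension (1 × 10^5 cells/ml). Incubated 72 h at 37 °C, MTT labeling, formazan dissolved in 20% SDS/0.1 N HCl, absorbance 540 nm. Growth as % of untreated control; triplicate assays; IC50 from semilog plots of averaged data.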

[2] = system: L1210; experiment: Cytotoxicity against mouse L1210 cells after 72 hrs by MTT assay; conditions: L1210, 72 h; method in brief: as §1
[3] = system: P388; experiment: Cytotoxicity against mouse P388 cells after 72 hrs by MTT assay; conditions: P388, 72 h; method in brief: as §1
[4] = system: HL-60; experiment: Cytotoxicity against human HL60 cells after 72 hrs by MTT assay; conditions: HL-60, 72 h; method in brief: as §1

Row | SMILES | IC50 [1] | IC50 [2] | IC50 [3] | IC50 [4]
1 | O=c1[nH]cc(F)c(=O)[nH]1 [FLUOROURACIL] | 7700 nM | 1100 nM | 1700 nM | 2700 nM
2 | C/C=C(\C)C(=O)C[C@H]1C2=COC(/C=C/[C@@H](C)[C@@H](C)O)=CC2=C(Cl)C(=O)[C@@]1(C)O [CHAETOMUGILIN I] | 2300 nM | 1900 nM | 1100 nM | 1100 nM
3 | C[C@H](O)[C@@H](C)/C=C/C1=CC2=C(Cl)C(=O)[C@](C)(O)[C@@H](O)[C@@H]2CO1 [CHAETOMUGILIN R] | 67100 nM | 67100 nM | 32000 nM | 51800 nM
4 | C/C=C(\C)C(=O)C[C@H]1C2=COC(/C=C/[C@H](C)[C@@H](C)O)=CC2=C(Cl)C(=O)[C@@]1(C)O | 1200 nM | 1600 nM |  | 1000 nM
5 | C/C=C(\Cl)C(=O)[C@@](C)(O)[C@H]1CC(=O)C(C)=C2C=C(/C=C/[C@@H](C)[C@@H](C)O)OC=C21 [CHAETOMUGILIN P] | 1800 nM | 1500 nM | 700 nM | 1200 nM
